Experimental data: ChEMBL document CHEMBL4145441, “Discovery of N-(5-((5-chloro-4-((2-(isopropylsulfonyl)phenyl)amino)pyrimidin-2-yl)amino)-4-methoxy-2-(4-methyl-1,4-diazepan-1-yl)phenyl)acrylamide (CHMFL-ALK/EGFR-050) as a potent ALK/EGFR dual kinase inhibitor capable of overcoming a variety of ALK/EGFR associated drug resistant mutants in NSCLC” (Eur J Med Chem, 2017)

Columns and labels:
[1] = system: NCI-H1975; test: Growth inhibition of human NCI-H1975 cells after 72 hrs by CellTiter-Glo assay; assay type: functional; conditions: NCI-H1975, 72 h
How it was run: (§1)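 Antiproliferative GI50 against H1975 and H3122 cells; each GI50 value obtained from triplicate testing.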

[2] = system: NCI-H3122; test: Growth inhibition of human NCI-H3122 cells after 72 hrs by CellTiter-Glo assay; assay type: functional; conditions: NCI-H3122, 72 h; how it was run: as §1
[3] = Antiproliferative activity against mouse BAF3 cells after 72 hrs by CellTiter-Glo assay; assay type: cell-based
[4] = biological target: T1, Epidermal growth factor receptor (Homo sapiens, UniProt P00533); test: Inhibition of TEL-fused EGFR (unknown origin) expressed in mouse BAF3 cells assessed as decrease in cell proliferation after 72 hrs by CellTiter-Glo assay; assay type: cell-based
[5] = system: Epidermal growth factor receptor (Homo sapiens), P00533 [C797S]; test: Inhibition of TEL-fused EGFR C797S mutant (unknown origin) expressed in mouse BAF3 cells assessed as decrease in cell proliferation after 72 hrs by CellTiter-Glo assay; assay type: cell-based
[6] = system: Epidermal growth factor receptor (Homo sapiens), P00533 [T790M]; test: Inhibition of TEL-fused EGFR T790M mutant (unknown origin) expressed in mouse BAF3 cells assessed as decrease in cell proliferation after 72 hrs by CellTiter-Glo assay; assay type: cell-based
[7] = biological target: T1, Epidermal growth factor receptor; test: Inhibition of full length EGFR del19 mutant (unknown origin) expressed in mouse BAF3 cells assessed as decrease in cell proliferation after 72 hrs by CellTiter-Glo assay; assay type: cell-based
[8] = system: Epidermal growth factor receptor (Homo sapiens), P00533 [L858R]; test: Inhibition of full length EGFR L858R mutant (unknown origin) expressed in mouse BAF3 cells assessed as decrease in cell proliferation after 72 hrs by CellTiter-Glo assay; assay type: cell-based
[9] = system: Epidermal growth factor receptor (Homo sapiens), P00533 [L858R,T790M]; test: Inhibition of full length EGFR L858R/T790M mutant (unknown origin) expressed in mouse BAF3 cells assessed as decrease in cell proliferation after 72 hrs by CellTiter-Glo assay; assay type: cell-based
[10] = system: Epidermal growth factor receptor (Homo sapiens), P00533 [L858R,T790M,C797S]; test: Inhibition of full length EGFR L858R/T790M/C797S mutant (unknown origin) expressed in mouse BAF3 cells assessed as decrease in cell proliferation after 72 hrs by CellTiter-Glo assay; assay type: cell-based
[11] = system: NCI-H1975; test: Antiproliferative activity against human NCI-H1975 cells harboring EGFR L858R/T790M mutant after 72 hrs by CellTiter-Glo assay; assay type: functional; conditions: NCI-H1975, 72 h; how it was run: as §1
[12] = system: PC-9; test: Antiproliferative activity against human PC9 cells harboring EGFR del19 mutant after 72 hrs by CellTiter-Glo assay; assay type: functional; conditions: PC-9, 72 h
[13] = system: HCC827; test: Antiproliferative activity against human HCC827 cells harboring EGFR del19 mutant after 72 hrs by CellTiter-Glo assay; assay type: functional; conditions: HCC827, 72 h
[14] = system: NCI-H3255; test: Antiproliferative activity against human H3255 cells harboring EGFR L858R mutant after 72 hrs by CellTiter-Glo assay; assay type: functional; conditions: NCI-H3255, 72 h
[15] = system: A549; test: Antiproliferative activity against human A549 cells harboring wild-type EGFR after 72 hrs by CellTiter-Glo assay; assay type: functional; conditions: A549, 72 h
[16] = system: NCI-H2122; test: Antiproliferative activity against human NCI-H2122 cells harboring wild-type EGFR after 72 hrs by CellTiter-Glo assay; assay type: functional; conditions: NCI-H2122, 72 h
[17] = system: NCI-H1355; test: Antiproliferative activity against human NCI-H1355 cells harboring wild-type EGFR after 72 hrs by CellTiter-Glo assay; assay type: functional; conditions: NCI-H1355, 72 h
[18] = system: NCI-H3122; test: Antiproliferative activity against human NCI-H3122 cells harboring EML4-fused ALK varian1 after 72 hrs by CellTiter-Glo assay; assay type: functional; conditions: NCI-H3122, 72 h; how it was run: as §1
[19] = system: NCI-H2228; test: Antiproliferative activity against human NCI-H2228 cells harboring EML4-fused ALK varian3 after 72 hrs by CellTiter-Glo assay; assay type: functional; conditions: NCI-H2228, 72 h
[20] = Antiproliferative activity against CHO cells after 72 hrs by CellTiter-Glo assay; assay type: cell-based, Cricetulus griseus; conditions: chinese hamster
[21] = Antiproliferative activity against CHL cells after 72 hrs by CellTiter-Glo assay; assay type: cell-based, Cricetulus griseus; conditions: chinese hamster

Epidermal growth factor receptor (Homo sapiens), P00533 [T790M], sequence (P00533 whole entry T790M, the tested form may be a part): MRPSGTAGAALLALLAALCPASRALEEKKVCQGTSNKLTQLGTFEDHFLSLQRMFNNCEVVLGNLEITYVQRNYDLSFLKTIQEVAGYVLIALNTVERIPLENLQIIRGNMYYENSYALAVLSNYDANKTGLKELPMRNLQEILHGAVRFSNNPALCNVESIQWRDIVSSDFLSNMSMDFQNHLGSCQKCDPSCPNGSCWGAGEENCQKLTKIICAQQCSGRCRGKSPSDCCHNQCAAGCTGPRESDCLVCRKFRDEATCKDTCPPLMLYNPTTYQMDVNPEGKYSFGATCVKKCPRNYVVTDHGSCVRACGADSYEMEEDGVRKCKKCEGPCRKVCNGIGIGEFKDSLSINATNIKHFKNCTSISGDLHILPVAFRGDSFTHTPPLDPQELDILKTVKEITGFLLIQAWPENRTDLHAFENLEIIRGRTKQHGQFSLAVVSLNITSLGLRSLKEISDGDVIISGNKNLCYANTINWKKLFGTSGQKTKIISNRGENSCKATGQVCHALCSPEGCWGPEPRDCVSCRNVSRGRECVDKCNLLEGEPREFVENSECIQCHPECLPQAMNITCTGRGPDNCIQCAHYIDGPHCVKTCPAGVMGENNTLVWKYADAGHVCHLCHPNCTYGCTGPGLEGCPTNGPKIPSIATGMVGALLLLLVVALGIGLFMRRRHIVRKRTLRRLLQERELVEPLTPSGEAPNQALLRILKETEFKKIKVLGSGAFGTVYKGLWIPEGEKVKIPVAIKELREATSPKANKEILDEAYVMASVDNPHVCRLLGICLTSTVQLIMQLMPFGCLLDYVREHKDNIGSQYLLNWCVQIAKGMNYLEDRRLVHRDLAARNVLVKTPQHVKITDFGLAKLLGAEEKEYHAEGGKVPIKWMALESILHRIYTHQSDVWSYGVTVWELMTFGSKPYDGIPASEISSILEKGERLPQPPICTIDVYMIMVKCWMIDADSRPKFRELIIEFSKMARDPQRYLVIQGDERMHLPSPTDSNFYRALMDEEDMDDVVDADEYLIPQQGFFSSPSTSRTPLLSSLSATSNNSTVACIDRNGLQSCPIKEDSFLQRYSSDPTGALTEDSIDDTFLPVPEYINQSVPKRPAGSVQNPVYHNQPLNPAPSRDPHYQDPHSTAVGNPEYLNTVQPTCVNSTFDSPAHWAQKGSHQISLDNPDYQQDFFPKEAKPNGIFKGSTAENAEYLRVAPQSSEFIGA
T1 sequence (P00533 whole entry, the tested form may be a part): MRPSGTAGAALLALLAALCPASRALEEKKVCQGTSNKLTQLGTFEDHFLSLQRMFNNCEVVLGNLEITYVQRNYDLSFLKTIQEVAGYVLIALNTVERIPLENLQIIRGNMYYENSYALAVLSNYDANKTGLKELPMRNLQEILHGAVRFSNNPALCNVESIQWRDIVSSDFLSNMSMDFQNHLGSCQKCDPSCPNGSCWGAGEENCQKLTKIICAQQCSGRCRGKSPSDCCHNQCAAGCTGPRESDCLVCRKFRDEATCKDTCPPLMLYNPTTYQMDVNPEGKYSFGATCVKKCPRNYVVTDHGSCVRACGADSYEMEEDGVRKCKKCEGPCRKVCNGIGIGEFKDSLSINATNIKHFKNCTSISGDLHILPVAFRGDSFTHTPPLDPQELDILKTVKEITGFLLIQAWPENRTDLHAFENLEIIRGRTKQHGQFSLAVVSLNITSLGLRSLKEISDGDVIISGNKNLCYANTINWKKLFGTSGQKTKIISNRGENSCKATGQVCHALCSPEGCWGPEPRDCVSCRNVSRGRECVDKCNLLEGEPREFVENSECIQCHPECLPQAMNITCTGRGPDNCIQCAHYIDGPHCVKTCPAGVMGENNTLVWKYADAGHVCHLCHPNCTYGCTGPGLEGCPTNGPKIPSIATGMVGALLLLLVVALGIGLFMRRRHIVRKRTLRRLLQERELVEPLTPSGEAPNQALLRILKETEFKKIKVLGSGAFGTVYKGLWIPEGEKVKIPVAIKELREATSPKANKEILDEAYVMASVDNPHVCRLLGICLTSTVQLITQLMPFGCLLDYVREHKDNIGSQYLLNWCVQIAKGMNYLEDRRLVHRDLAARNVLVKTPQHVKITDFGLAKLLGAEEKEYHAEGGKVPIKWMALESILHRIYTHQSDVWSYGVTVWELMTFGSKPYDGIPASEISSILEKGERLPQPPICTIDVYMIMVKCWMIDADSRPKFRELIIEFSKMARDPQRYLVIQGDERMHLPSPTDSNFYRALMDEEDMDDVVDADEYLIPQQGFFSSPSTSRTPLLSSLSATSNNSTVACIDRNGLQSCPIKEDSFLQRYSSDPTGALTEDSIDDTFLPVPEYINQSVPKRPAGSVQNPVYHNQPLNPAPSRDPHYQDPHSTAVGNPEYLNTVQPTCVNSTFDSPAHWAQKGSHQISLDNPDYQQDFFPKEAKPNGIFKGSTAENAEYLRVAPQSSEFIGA
Epidermal growth factor receptor (Homo sapiens), P00533 [C797S], sequence (P00533 whole entry C797S, the tested form may be a part): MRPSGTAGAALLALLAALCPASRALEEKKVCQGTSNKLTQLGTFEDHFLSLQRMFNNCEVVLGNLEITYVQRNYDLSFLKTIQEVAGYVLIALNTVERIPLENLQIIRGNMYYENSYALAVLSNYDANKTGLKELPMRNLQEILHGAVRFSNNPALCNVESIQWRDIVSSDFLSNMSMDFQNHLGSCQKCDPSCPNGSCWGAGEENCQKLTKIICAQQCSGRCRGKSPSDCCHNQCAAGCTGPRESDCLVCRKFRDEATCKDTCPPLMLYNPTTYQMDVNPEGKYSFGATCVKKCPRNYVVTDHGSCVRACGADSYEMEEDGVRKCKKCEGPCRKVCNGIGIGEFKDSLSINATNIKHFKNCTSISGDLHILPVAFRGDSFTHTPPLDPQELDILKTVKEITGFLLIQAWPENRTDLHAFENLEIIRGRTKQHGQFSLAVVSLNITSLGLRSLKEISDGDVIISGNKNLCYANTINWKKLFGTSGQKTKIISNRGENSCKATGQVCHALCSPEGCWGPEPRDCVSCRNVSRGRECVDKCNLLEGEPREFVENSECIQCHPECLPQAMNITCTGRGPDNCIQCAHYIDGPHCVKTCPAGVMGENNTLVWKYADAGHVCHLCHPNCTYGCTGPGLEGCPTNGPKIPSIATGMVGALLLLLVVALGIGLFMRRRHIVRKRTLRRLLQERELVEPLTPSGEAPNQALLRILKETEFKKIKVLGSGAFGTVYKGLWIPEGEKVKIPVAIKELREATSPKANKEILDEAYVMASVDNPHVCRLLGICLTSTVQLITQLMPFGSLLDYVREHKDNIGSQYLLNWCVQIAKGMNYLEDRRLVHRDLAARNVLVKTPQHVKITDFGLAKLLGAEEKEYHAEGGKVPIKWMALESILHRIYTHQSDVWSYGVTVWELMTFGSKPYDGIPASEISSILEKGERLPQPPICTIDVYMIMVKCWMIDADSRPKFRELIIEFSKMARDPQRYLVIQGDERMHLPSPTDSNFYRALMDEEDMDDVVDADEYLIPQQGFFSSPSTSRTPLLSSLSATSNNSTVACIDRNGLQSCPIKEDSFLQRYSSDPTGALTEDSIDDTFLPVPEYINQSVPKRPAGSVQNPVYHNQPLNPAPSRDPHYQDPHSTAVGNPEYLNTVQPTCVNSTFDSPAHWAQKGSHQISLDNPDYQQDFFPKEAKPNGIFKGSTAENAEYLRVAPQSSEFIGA
Epidermal growth factor receptor (Homo sapiens), P00533 [L858R], sequence (P00533 whole entry L858R): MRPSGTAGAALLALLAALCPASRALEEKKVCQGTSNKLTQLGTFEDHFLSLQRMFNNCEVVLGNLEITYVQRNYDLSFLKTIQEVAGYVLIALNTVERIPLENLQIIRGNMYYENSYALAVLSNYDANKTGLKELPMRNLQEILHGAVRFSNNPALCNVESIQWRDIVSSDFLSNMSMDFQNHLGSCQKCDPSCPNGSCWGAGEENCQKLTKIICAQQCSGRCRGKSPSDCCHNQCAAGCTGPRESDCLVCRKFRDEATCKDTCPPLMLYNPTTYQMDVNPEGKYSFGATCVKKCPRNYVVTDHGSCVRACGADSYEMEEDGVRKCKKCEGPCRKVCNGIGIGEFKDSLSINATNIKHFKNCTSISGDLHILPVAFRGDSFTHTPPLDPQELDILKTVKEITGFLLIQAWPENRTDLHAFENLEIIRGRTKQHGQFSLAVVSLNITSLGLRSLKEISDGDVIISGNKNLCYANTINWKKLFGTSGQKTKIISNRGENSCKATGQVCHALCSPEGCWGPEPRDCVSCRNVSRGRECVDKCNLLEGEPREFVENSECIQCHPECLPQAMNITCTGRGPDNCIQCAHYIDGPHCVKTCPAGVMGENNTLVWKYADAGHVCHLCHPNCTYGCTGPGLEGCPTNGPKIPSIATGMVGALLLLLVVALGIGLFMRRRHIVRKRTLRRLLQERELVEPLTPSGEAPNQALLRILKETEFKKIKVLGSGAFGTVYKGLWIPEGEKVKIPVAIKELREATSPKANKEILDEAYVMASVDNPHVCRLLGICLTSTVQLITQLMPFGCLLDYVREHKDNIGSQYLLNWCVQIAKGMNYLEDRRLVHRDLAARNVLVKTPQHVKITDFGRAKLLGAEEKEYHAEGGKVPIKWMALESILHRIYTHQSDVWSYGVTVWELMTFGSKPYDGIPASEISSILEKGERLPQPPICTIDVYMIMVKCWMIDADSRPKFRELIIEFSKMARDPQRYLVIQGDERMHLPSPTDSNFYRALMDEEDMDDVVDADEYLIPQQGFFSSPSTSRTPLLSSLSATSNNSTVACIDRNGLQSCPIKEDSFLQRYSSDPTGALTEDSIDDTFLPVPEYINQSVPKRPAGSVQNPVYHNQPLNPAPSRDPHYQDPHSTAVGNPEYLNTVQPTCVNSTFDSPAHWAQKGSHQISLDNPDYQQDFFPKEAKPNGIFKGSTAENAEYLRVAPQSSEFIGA

Row | GI50 [1] | GI50 [2] | SMILES | also measured
1 | 250 nM | 12 nM | C=CC(=O)Nc1cc(Nc2ncc(Cl)c(Nc3ccccc3C(=O)NC)n2)c(OC)cc1N1CCN(C(C)=O)CC1 | 
2 | 190 nM | 41 nM | C=CC(=O)Nc1cc(Nc2nccc(Nc3ccccc3S(=O)(=O)C(C)C)n2)c(OC)cc1N1CCN(CC)CC1 | 
3 | 220 nM | 270 nM | C=CC(=O)Nc1cc(Nc2ncc(Cl)c(NCc3cccs3)n2)c(OC)cc1N1CCN(C)CC1 | 
4 | 1800 nM | 3600 nM | C=CC(=O)Nc1cc(Nc2ncc(Cl)c(N(C)c3cccc(C(F)(F)F)c3)n2)c(OC)cc1N1CCN(C)CC1 | 
5 | 780 nM | 360 nM | C=CC(=O)Nc1cc(Nc2ncc(Cl)c(Nc3ccccc3P(C)(C)=O)n2)c(OC)cc1N1CCOCC1 | 
6 | 130 nM | 2900 nM | C=CC(=O)Nc1cc(Nc2ncc(Cl)c(Nc3c(F)cccc3F)n2)c(OC)cc1N1CCN(C)CC1 | 
7 | 200 nM | 98 nM | C=CC(=O)Nc1cc(Nc2ncc(Cl)c(Nc3ccccc3C#N)n2)c(OC)cc1N1CCC(N2CCN(C)CC2)CC1 | 
8 | 100 nM | 300 nM | C=CC(=O)Nc1cc(Nc2ncc(Cl)c(Nc3ccc(F)c(Cl)c3)n2)c(OC)cc1N1CCN(C)CC1 | 
9 | 77 nM |  | C=CC(=O)Nc1cc(Nc2ncc(Cl)c(Nc3ccccc3S(=O)(=O)C(C)C)n2)c(OC)cc1N1CCN(C2CCCCC2)CC1 | 
10 | 25 nM |  | C=CC(=O)Nc1cc(Nc2ncc(Cl)c(Nc3ccccc3S(=O)(=O)C(C)C)n2)c(OC)cc1N1CCN(C(C)C)CC1 | 
11 | 950 nM | 6500 nM | C=CC(=O)Nc1cc(Nc2ncc(Cl)c(Nc3ccccc3NC(=O)C(C)(C)C)n2)c(OC)cc1N1CCN(C)CC1 | 
12 | 260 nM | 770 nM | C=CC(=O)Nc1cc(Nc2ncc(Cl)c(Nc3cccc(C(F)(F)F)c3)n2)c(OC)cc1N1CCN(C)CC1 | 

More lines, now with the values behind:

Row | SMILES | GI50 [1] | GI50 [2] | also measured
13 | C=CC(=O)Nc1cc(Nc2ncc(Cl)c(Nc3ccccc3C(=O)NC)n2)c(OC)cc1N1CCN(C(C)C)CC1 | 79 nM | 4.5 nM | 
14 | C=CC(=O)Nc1cc(Nc2ncc(Cl)c(Nc3ccccc3C(=O)NC)n2)c(OC)cc1N1CCN(C2CCN(C)CC2)CC1 | 120 nM | 18 nM | 
15 | C=CC(=O)Nc1cc(Nc2ncc(Cl)c(NC3CC3)n2)c(OC)cc1N1CCN(C)CC1 | > 10000 nM | 3200 nM | 
16 | C=CC(=O)Nc1cc(Nc2ncc(C)c(Nc3ccccc3S(=O)(=O)C(C)C)n2)c(OC)cc1N1CCC(N2CCN(C)CC2)CC1 | 27 nM |  | 
17 | CCC(=O)Nc1cc(Nc2ncc(Cl)c(Nc3ccccc3S(=O)(=O)C(C)C)n2)c(OC)cc1N1CCCN(C)CC1 |  |  | GI50 at 72 h [3]: 7100 nM; GI50 [4]: 1500 nM; GI50 [5]: 360 nM; GI50 [6]: 800 nM; GI50 [7]: 270 nM; GI50 [8]: 370 nM; GI50 [9]: 290 nM; GI50 [10]: 1700 nM; GI50 [11]: 700 nM; GI50 [12]: 340 nM; GI50 [13]: 2600 nM; GI50 [14]: 830 nM; GI50 [15]: 1200 nM; GI50 [16]: 3300 nM; GI50 [17]: 2200 nM; GI50 [18]: < 0.3 nM; GI50 [19]: 100 nM; GI50 at 72 h [20]: 3600 nM; GI50 at 72 h [21]: 1300 nM
18 | C=CC(=O)Nc1cc(Nc2ncc(Cl)c(Nc3ccccc3P(C)(C)=O)n2)c(OC)cc1N1CCN(S(C)(=O)=O)CC1 | 890 nM | 800 nM | 
19 | C=CC(=O)Nc1cc(Nc2ncc(Cl)c(Nc3ccccc3P(C)(C)=O)n2)c(OC)cc1N1CCN(CC)CC1 | 26 nM | 37 nM | 
20 | C=CC(=O)Nc1cc(Nc2ncc(Cl)c(Nc3ccccc3S(=O)(=O)C(C)C)n2)c(OC)cc1N1CCOCC1 | 1200 nM | < 0.3 nM | 
21 | C=CC(=O)Nc1cc(Nc2ncc(C)c(Nc3ccccc3S(=O)(=O)C(C)C)n2)c(OC)cc1N1CCN(CC)CC1 | 43 nM | 2 nM | 
22 | C[C@@H](Oc1cc(-c2cnn(C3CCNCC3)c2)cnc1N)c1c(Cl)ccc(F)c1Cl [CRIZOTINIB] |  |  | GI50 at 72 h [3]: 1100 nM; GI50 [18]: 37 nM; GI50 at 72 h [20]: 3200 nM; GI50 at 72 h [21]: 450 nM
23 | C=CC(=O)Nc1cc(Nc2ncc(Cl)c(Nc3ccccc3S(=O)(=O)C(C)C)n2)c(OC)cc1N1CCN(C)CC1 | 43 nM | 33 nM | 
24 | C=CC(=O)Nc1cc(Nc2ncc(Cl)c(Nc3ccccc3S(=O)(=O)C(C)C)n2)ccc1N1CCC(N2CCN(C)CC2)CC1 | 7100 nM | 4900 nM | 
25 | C=CC(=O)Nc1cc(Nc2ncc(Cl)c(Nc3ccccc3C(=O)NC)n2)c(OC)cc1N1CCN(C)CC1 | 50 nM | 3.5 nM | 
26 | C=CC(=O)Nc1cc(Nc2ncc(Cl)c(Nc3ccccc3S(=O)(=O)N(C)C)n2)c(OC)cc1N1CCN(C)CC1 | 31 nM | 11 nM | 
27 | C=CC(=O)Nc1cc(Nc2ncc(Cl)c(Nc3ccccc3P(C)(C)=O)n2)c(OC)cc1N1CCC(N2CCCCC2)CC1 | 41 nM | 78 nM | 
28 | C=CC(=O)Nc1cccc(Oc2nc(Nc3ccc(N4CCN(C)CC4)cc3OC)ncc2Cl)c1 |  |  | GI50 [5]: 890 nM; GI50 [6]: 2.1 nM; GI50 [11]: 56 nM; GI50 [12]: 27 nM; GI50 [13]: 7.4 nM; GI50 [14]: 390 nM; GI50 [15]: > 10000 nM; GI50 [16]: 5700 nM; GI50 [17]: 5300 nM; GI50 at 72 h [20]: 3900 nM; GI50 at 72 h [21]: 4400 nM
29 | COc1cc(N2CCC(N3CCN(C)CC3)CC2)ccc1Nc1ncc(Cl)c(Nc2ccccc2S(=O)(=O)C(C)C)n1 |  |  | GI50 [4]: 560 nM; GI50 [6]: 420 nM
30 | C=CC(=O)Nc1cc(Nc2ncc(Cl)c(Nc3ccccc3S(=O)(=O)C(C)C)n2)c(OC)cc1N1CCCCC1 | 240 nM | 29 nM | 
31 | C=CC(=O)Nc1cc(Nc2ncc(Cl)c(Nc3ccccc3S(=O)(=O)C(C)C)n2)c(OC)cc1N1CCN(CCOC)CC1 | 41 nM |  | 
32 | C=CC(=O)Nc1cc(Nc2ncc(Cl)c(Nc3ccccc3S(=O)(=O)C(C)C)n2)c(OC)cc1N1CCN(S(C)(=O)=O)CC1 | 40 nM |  | 
33 | C=CC(=O)Nc1cc(Nc2ncc(Cl)c(Nc3ccccc3S(=O)(=O)C(C)C)n2)c(OC)cc1N1CCC(N2CCN(C)CC2)CC1 | 23 nM |  | 
34 | C=CC(=O)Nc1cc(Nc2ncc(Cl)c(Nc3ccccc3C#N)n2)c(OC)cc1N1CCOCC1 | 1200 nM | 370 nM | 
35 | C=CC(=O)Nc1cc(Nc2ncc(Cl)c(Nc3ccccc3C#N)n2)c(OC)cc1N1CCN(CC)CC1 | 440 nM | 110 nM | 
36 | C=CC(=O)Nc1cc(Nc2ncc(Cl)c(Nc3ccccc3S(=O)(=O)C(C)C)n2)c(OC(C)C)cc1N1CCN(CC)CC1 | 300 nM | < 0.3 nM | 
37 | C=CC(=O)Nc1cc(Nc2ncc(Cl)c(Nc3ccccc3C#N)n2)c(OC)cc1N1CCN(C(C)C)CC1 | 430 nM | 110 nM | 
38 | C=CC(=O)Nc1cc(Nc2ncc(Cl)c(Nc3ccccc3P(C)(C)=O)n2)c(OC)cc1N1CCC(N(C)C)CC1 | 220 nM | 140 nM | 
